Assay results reported in ChEMBL document CHEMBL4138315, “Synthesis and Evaluation of a Novel Bivalent Selective Antagonist for the Mu-Delta Opioid Receptor Heterodimer that Reduces Morphine Withdrawal in Mice” (J Med Chem, 2018).
Activity calls are given as the source filed them.

Assays:
[1] = molecular target: Delta-type opioid receptor (Homo sapiens, UniProt P41143); assay: Displacement of [3H]-diprenorphine from human DOR expressed in CHO cell membranes after 80 mins by scintillation counting analysis; conditions: cho
Delta-type opioid receptor, sequence (P41143 whole entry): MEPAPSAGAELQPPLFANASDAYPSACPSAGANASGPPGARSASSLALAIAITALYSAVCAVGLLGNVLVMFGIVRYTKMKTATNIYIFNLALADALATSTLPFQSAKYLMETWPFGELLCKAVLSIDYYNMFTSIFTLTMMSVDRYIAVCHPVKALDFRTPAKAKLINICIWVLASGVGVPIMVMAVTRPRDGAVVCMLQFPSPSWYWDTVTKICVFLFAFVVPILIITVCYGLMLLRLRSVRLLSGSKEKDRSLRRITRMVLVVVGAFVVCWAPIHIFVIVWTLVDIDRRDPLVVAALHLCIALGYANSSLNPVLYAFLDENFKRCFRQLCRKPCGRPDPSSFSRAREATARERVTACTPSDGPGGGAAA
Procedure, shortened: (§1)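 Competition binding on MOR-, DOR- or MDOR-CHO membranes used a fixed 3H-diprenorphine level against competitor concentration curves; 30°C, 80 min, GF/B filtration, scintillation counting. Nonspecific binding defined with 500 nM each DMT-Tic-Ala-OH and CTAP. Ki was derived from IC50 and the 3H-diprenorphine KD in each line; MDOR data fitted with a 2-site model. N = 3-4, mean ± SEM.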

Mu-type opioid receptor = Mu-type opioid receptor (Homo sapiens, UniProt P35372); assay: Displacement of [3H]-diprenorphine from human MOR expressed in CHO cell membranes after 80 mins by scintillation counting analysis; conditions: cho; procedure, shortened: as §1
Mu-type opioid receptor, sequence (P35372 whole entry): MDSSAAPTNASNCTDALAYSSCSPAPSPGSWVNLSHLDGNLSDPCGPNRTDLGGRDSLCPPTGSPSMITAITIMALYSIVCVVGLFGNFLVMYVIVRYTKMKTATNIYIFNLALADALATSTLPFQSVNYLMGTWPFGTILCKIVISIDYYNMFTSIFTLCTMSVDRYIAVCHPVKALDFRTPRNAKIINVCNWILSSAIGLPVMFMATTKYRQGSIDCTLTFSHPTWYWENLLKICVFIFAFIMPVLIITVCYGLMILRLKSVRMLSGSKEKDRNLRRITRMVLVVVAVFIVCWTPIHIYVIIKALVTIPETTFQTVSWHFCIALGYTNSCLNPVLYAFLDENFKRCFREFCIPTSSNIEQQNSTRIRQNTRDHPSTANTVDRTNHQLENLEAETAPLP

[2] = molecular target: T1, Opioid receptors; mu & delta (Homo sapiens, UniProt P41143+P35372); assay: Displacement of [3H]-diprenorphine from human mu-delta opioid receptor heterodimer expressed in CHO cell membranes at high site fraction after 80 mins by scintillation counting analysis relative to control
T1 sequence (P35372 whole entry, looked up): as the sequence (P35372 whole entry) above
T1 sequence (P41143 whole entry, looked up): as the sequence (P41143 whole entry) above

[3] = molecular target: T1, Opioid receptors; mu & delta; assay: Displacement of [3H]-diprenorphine from human mu-delta opioid receptor expressed in CHO cell membranes after 80 mins by scintillation counting analysis; procedure, shortened: as §1
[4] = molecular target: T1, Opioid receptors; mu & delta; assay: Antagonist activity at human MOR expressed in CHO cell membranes mixed with human DOR expressed in CHO cell membranes assessed as inhibition of CYM51010-induced [35S]-GTPgammaS binding preincubated for 5 mins followed by CYM51010 and [35S]-GTPgammaS addition measured after 80 mins; type: functional
Procedure, shortened: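 MOR-CHO and DOR-CHO membranes mixed at the molar ratio from MDOR-CHO saturation binding (Bmax 7.9 pmol/mg DOR, 1.1 pmol/mg MOR). Antagonist curve preincubated 5 min, then 1 µM CYM51010 and 0.1 nM 35S-GTPγS. Incubated 30°C, 80 min, then filtered and counted. Normalized to CYM51010 alone and vehicle. N = 3 independent experiments in duplicate.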

[5] = molecular target: T1, Opioid receptors; mu & delta; assay: (§2) Antagonist activity at human mu-delta opioid receptor heterodimer expressed in CHO cell membranes assessed as inhibition of CYM51010-induced [35S]-GTPgammaS binding at high site fraction preincubated for 5 mins followed by CYM51010 and [35S]-GTPgammaS addition measured after 80 mins; type: functional
Procedure, shortened: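 Membranes from CHO cells stably expressing human opioid receptor (N-terminal tagged) were preincubated 5 min with antagonist concentration curves, then given 1 µM CYM51010 and 0.1 nM 35S-GTPγS; 30°C, 80 min, GF/B filtration, scintillation counting. Normalized to CYM51010 alone (100%) and vehicle (0%). Fits: 1-site for MOR/DOR (IC50), 2-site for MDOR (IC50HIGH). N = 3-4, duplicate, mean ± SEM.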

[6] = molecular target: T1, Opioid receptors; mu & delta; assay: as §2, with “80 mins relative to control” for “80 mins”; type: functional
Procedure, shortened: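 35S-GTPγS coupling in MDOR-CHO membranes: 5 min antagonist pre-incubation, then 1 µM CYM51010 plus 0.1 nM 35S-GTPγS, 30°C for 80 min, filtration and scintillation read. A 3-variable 2-site antagonist fit gave FHIGH, the fraction of the high-potency site. N = 3-4 independent experiments.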

[7] = molecular target: Kappa-type opioid receptor (Homo sapiens) (UniProt P41145); assay: Antagonist activity at human KOR expressed in CHO cell membranes assessed as inhibition of U50488-induced [35S]-GTPgammaS binding preincubated for 5 mins followed by U50488 and [35S]-GTPgammaS addition measured after 80 mins; type: functional
Kappa-type opioid receptor (Homo sapiens), sequence (P41145 whole entry): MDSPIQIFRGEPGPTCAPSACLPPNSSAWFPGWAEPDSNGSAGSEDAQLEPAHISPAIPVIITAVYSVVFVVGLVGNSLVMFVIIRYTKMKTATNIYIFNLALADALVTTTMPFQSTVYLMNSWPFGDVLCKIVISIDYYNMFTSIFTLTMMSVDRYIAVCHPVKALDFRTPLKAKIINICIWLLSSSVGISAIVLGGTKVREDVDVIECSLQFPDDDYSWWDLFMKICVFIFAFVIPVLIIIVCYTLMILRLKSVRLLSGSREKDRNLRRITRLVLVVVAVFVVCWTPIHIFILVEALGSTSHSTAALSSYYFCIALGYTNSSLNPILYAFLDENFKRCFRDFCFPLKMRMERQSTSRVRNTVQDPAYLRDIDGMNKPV
Procedure, shortened: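 KOR-CHO membranes (human receptor, N-terminal tag), antagonist concentration curve preincubated 5 min, then 1 µM U50,488 plus 0.1 nM 35S-GTPγS added. Incubated 30°C, 80 min; filtration and scintillation counting. Vehicle 0.1% DMSO in assay buffer with 0.1% BSA. Normalized to agonist alone (100%) and vehicle (0%). One-site curve fit; N = 3 independent experiments in duplicate.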

Mus musculus [8] = assay: Antinociceptive activity in icv dosed CD1 mouse assessed as reduction in CYM51010-induced nociception pretreated for 5 mins followed by CYM51010 injection measured up to 2 hrs by tail flick assay; type: functional
Mus musculus [9] = assay: Antinociceptive activity in icv dosed CD1 mouse assessed as reduction in Deltorphin-2-induced nociception pretreated for 5 mins followed by Deltorphin-2 injection measured up to 2 hrs by tail flick assay; type: functional
Mus musculus [10] = assay: Antinociceptive activity in CD1 mouse assessed as reduction in DAMGO-induced nociception up to10 nmol, icv pretreated for 5 mins followed by DAMGO injection measured up to 2 hrs by tail flick assay; type: functional, organism-based
Mus musculus [11] = assay: Antinociceptive activity in CD1 mouse assessed as reduction in DSLET-induced nociception up to 10 nmol, icv pretreated for 5 mins followed by DSLET injection measured up to 2 hrs by tail flick assay; type: functional, organism-based
Mus musculus [12] = species: Mus musculus; assay: Antinociceptive activity in CD1 mouse assessed as reduction in SNC80-induced nociception at 10 nmol pretreated for 5 mins followed by SNC80 injection measured up to 2 hrs by tail flick assay; type: functional, organism-based
Procedure, shortened: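 Male CD-1 mice received 10 nmol icv (vehicle 2% DMSO/10% Tween80/88% water), 5 min before sc agonist. SNC80 was 10 mg/kg in 20% DMSO/10% Tween80/70% saline; morphine was given in saline. 52°C tail flick, 10 s cutoff, recorded over a 2 h time course; experimenter blinded.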

Mus musculus [13] = assay: Reduction in morphine dependence expression in acute morphine dependence ICR mouse model assessed as inhibition of naloxone-precipitated jumping behavior at 1 nmol, icv administered 5 mins prior to naloxone injection measured up to 20 mins relative to control; type: functional; parameters: scale not given: the % may be the effect or the level left
Procedure, shortened: (§3)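 Acute dependence: morphine 100 mg/kg sc, then naloxone 10 mg/kg ip 4 h later. 1 nmol icv or vehicle given 5 min before naloxone; one control arm had no naloxone. Mice observed 20 min in plexiglass cylinders; jumps counted, then urine and feces weighed.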

Mus musculus [14] = assay: Reduction in morphine dependence expression in chronic morphine dependence ICR mouse model assessed as inhibition of naloxone-precipitated jumping behavior at 1 nmol, icv administered 5 mins prior to naloxone injection measured up to 20 mins relative to control; type: functional; parameters: scale not given: the % may be the effect or the level left
Procedure, shortened: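 Chronic dependence: morphine sc twice daily at 10, 20 and 35 mg/kg on days 1-3, single 35 mg/kg on morning of day 4. Naloxone 30 mg/kg ip 4 h later. 1 nmol icv or vehicle 5 min before naloxone. Jumps counted over 20 min in plexiglass cylinders, then urine and feces weighed.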

Mus musculus [15] = assay: Reduction in morphine dependence expression in acute morphine dependence ICR mouse model assessed as inhibition of naloxone-precipitated GI effects of withdrawal at 1 nmol, […] administered 5 mins prior to naloxone injection measured up to 20 mins; type: functional, organism-based
Mus musculus [16] = assay: Effect on tail flick response in CD1 mouse up to 10 nmol, icv measured up to 2 hrs; type: ADME, organism-based; conditions: in vivo, icv_or_intrathecal
Procedure, shortened: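 Naïve male CD-1 mice were given a dose range up to 10 nmol icv, 5 min before icv vehicle in place of agonist. Tail flick latency in 52°C water (10 s cutoff) recorded over 2 h, baseline first; experimenter blinded.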

Mus musculus [17] = assay: Reduction in morphine dependence expression in acute morphine dependence ICR mouse model assessed as reduction in GI output at 1 nmol, icv up to 20 mins; type: functional, organism-based; procedure, shortened: as §3

N[C@@H](Cc1ccc(O)cc1)C(=O)N1Cc2ccccc2C[C@@H]1C(=O)NCC(=O)NCCCCC(=O)N[C@H](CCCCNC(=O)CCCCNC(=O)CNC(=O)[C@@H](Cc1cccc2ccccc12)NC(=O)[C@H](Cc1ccccc1)NC(=O)[C@@H]1CCCN1C(=O)[C@@H](N)Cc1ccc(O)cc1)C(=O)O showed a Ki [1] of 84 nM, a Ki (Mu-type opioid receptor) of over 1000 nM and an Imax [2] of 11%. For the same compound, the KiH [3] was 0.63 nM, the IC50H [4] was 89 nM and the IC50L [4] was over 1000 nM. It also gave an IC50H [5] of 0.85 nM, an IC50L [5] of over 1000 nM and an Imax [6] of 39%. For the same compound, the inhibition [7] was “inactive”, the A50 (Mus musculus [8]) was 2.04 nmol and the Activity (Mus musculus [8]) was “Dose-dependent effect”. The A50 (Mus musculus [9]) was 7.77 nmol, the Activity (Mus musculus [9]) was “Dose-dependent effect” and the Activity (Mus musculus [10]) was “inactive”. The Activity (Mus musculus [11]) was “inactive”, the Activity (Mus musculus [12]) was “inactive” and the Activity (Mus musculus [13]) was 53.2%. The Activity (Mus musculus [14]) was 85.2%, the Activity (Mus musculus [15]) was “inactive” and the Activity (Mus musculus [16]) was “Non-Toxic”. The Activity (Mus musculus [17]) was “Active”.
